The values below come from ChEMBL document CHEMBL1126183, “Synthesis and biological studies of unsaturated acyclonucleoside analogues of S-adenosyl-L-homocysteine hydrolase inhibitors” (J Med Chem, 1992).

One series concerns DMS-114. Nature of the series: In vitro inhibition of lung DMS 114 cell line. The class given is functional, Homo sapiens. An outline of the steps: (§1)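 NCI 60-cell-line human tumor screen. Cells were grown 24 h after plating, then exposed 48 h to compound at 10⁻⁴, 10⁻⁵, 10⁻⁶, 10⁻⁷ and 10⁻⁸ M. Growth effect (percent inhibition or kill) was read spectrophotometrically by sulforhodamine B protein staining.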

Series [1] relates to K562. As to the kind of experiment: In vitro inhibition of leukemia K-562 cell line. Type of series: functional, Homo sapiens. Put shortly: as §1
Series [2] deals with K562. Nature of the series: In vitro inhibition of leukemia K-562 cell line. Type of series: functional, Homo sapiens. Put shortly:
as §1

The next series has as its system MOLT-4. As to the kind of experiment: In vitro inhibition of Leukemia Molt-4 cell line. The class given is functional, Homo sapiens. Put shortly:
as §1

In a further series the test system is SR. As to the kind of experiment: In vitro inhibition of leukemia SR cell line. Type of series: functional, Homo sapiens. An outline of the steps:
as §1

The subject of the next series is LOX IMVI. Nature of the series: In vitro inhibition of melanoma […] cell line. The class given is functional, Homo sapiens. An outline of the steps: as §1
The subject of series [3] is CCRF-CEM. Nature of the series: In vitro inhibition leukemia CCRF-CEM cell line. Type of series: functional, Homo sapiens. An outline of the steps: as §1
The subject of series [4] is CCRF-CEM. Nature of the series: In vitro inhibition leukemia CCRF-CEM cell line growth. Type of series: functional, Homo sapiens. Put shortly: as §1
Series [5] deals with LXFL 529. Nature of the series: In vitro inhibition lung LXFL529 cell line. The class given is functional, Homo sapiens. Put shortly:
as §1

The test system of series [6] is LXFL 529. Nature of the series: In vitro inhibition lung LXFL529 cell line growth. Type of series: functional, Homo sapiens. An outline of the steps: as §1
Series [7] concerns NCI-H522. As to the kind of experiment: In vitro inhibition lung […] cell line. The class given is functional, Homo sapiens. Put shortly:
as §1

Series [8] relates to NCI-H522. As to the kind of experiment: In vitro inhibition lung […] cell line growth. The class given is functional, Homo sapiens. An outline of the steps:
as §1

In series [9] the test system is SNB-75. Nature of the series: In vitro inhibition CNS SNB-75 cell line. Type of series: functional, Homo sapiens. Put shortly:
as §1

The subject of series [10] is UO-31. As to the kind of experiment: In vitro inhibition renal UO-31 cell line. Type of series: functional, Homo sapiens. Put shortly:
as §1

Series [11] relates to UO-31. As to the kind of experiment: In vitro inhibition renal UO-31 cell line growth. The class given is functional, Homo sapiens. An outline of the steps: as §1
Series [12] has as its system SNB-75. Nature of the series: In vitro inhibition CNS SNB-75 cell line growth. Type of series: functional, Homo sapiens. An outline of the steps:
as §1

For series [13], the system named is Mus musculus. Nature of the series: Mean biodistribution and elimination data in thyroid was reported 1 hr after administering compound intravenously in tumor-bearing female BALB-C mice. The class given is ADME, organism-based, Thyroid gland. The following applies: in vivo, iv. An outline of the steps:
(§2)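 Female Balb-C mice bearing Line-1 spontaneous lung carcinoma were used 1 week after inoculation of 10⁶ cells. The iodine-125-labeled compound was given in normal saline, filter-sterilized, by lateral tail vein injection under ether anesthesia. At set times the mice were killed and the organs excised, rinsed, blotted and weighed. Activity was gamma-counted and reported as percent injected dose/gram tissue; thyroid was reported as percent injected dose/tissue.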

Series [14] has as its system Mus musculus. Nature of the series: Mean biodistribution and elimination data in thyroid was reported 24 hr after administering compound intravenously in tumor-bearing female BALB-C mice. The class given is ADME, organism-based, Thyroid gland. The following applies: in vivo, iv. Put shortly: as §2
Series [15] deals with Mus musculus. Nature of the series: Mean biodistribution and elimination data in thyroid was reported 4 hr after administering compound intravenously in tumor-bearing female BALB-C mice. Type of series: ADME, organism-based, Thyroid gland. The following applies: in vivo, iv. Put shortly: as §2
Series [16] relates to Mus musculus. As to the kind of experiment: Mean biodistribution and elimination data in urine was reported 24 h after administering compound intravenously in tumor-bearing female BALB-C mice. Type of series: ADME, organism-based. The following applies: in vivo, iv. An outline of the steps: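 Tumor-bearing female Balb-C mice (Line-1 lung carcinoma) received the ¹²⁵I-labeled compound in normal saline by tail vein injection under ether anesthesia. Urine radioactivity was gamma-counted and expressed as percent injected dose per total sample. Urine was also analyzed by TLC (solvent E) using UV and radioscanning.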

Series [17] deals with Mus musculus. As to the kind of experiment: Mean biodistribution and elimination data in blood was reported 1 h after administering compound intravenously in tumor-bearing female BALB-C mice. The class given is ADME, organism-based. The following applies: in vivo, iv. An outline of the steps:
as §2

The subject of series [18] is Mus musculus. Nature of the series: Mean biodistribution and elimination data in blood was reported 24 hr after administering compound intravenously in tumor-bearing female BALB-C mice. The following applies: in vivo, iv. Type of series: ADME, organism-based. Put shortly: as §2
Series [19] relates to Mus musculus. Nature of the series: Mean biodistribution and elimination data in blood was reported 4 hr after administering compound intravenously in tumor-bearing female BALB-C mice. Type of series: ADME, organism-based. The following applies: in vivo, iv. Put shortly: as §2
The test system of series [20] is Mus musculus. Nature of the series: Mean biodistribution and elimination data in kidney was reported 1 hr after administering compound intravenously in tumor-bearing female BALB-C mice. The following applies: in vivo, iv. The class given is ADME, organism-based. An outline of the steps: as §2
Series [21] has as its system Mus musculus. Nature of the series: Mean biodistribution and elimination data in kidney was reported 24 hr after administering compound intravenously in tumor-bearing female BALB-C mice. Type of series: ADME, organism-based. The following applies: in vivo, iv. An outline of the steps: as §2
Series [22] concerns Mus musculus. As to the kind of experiment: Mean biodistribution and elimination data in kidney was reported 4 hr after administering compound intravenously in tumor-bearing female BALB-C mice. The following applies: in vivo, iv. Type of series: ADME, organism-based. Put shortly:
as §2

The subject of series [23] is Mus musculus. As to the kind of experiment: Mean biodistribution and elimination data in liver was reported 1 hr after administering compound intravenously in tumor-bearing female BALB-C mice. The class given is ADME, organism-based. The following applies: in vivo, iv. An outline of the steps: as §2
Series [24] has as its system Mus musculus. Nature of the series: Mean biodistribution and elimination data in liver was reported 24 h after administering compound intravenously in tumor-bearing female BALB-C mice. Type of series: ADME, organism-based. The following applies: in vivo, iv. Put shortly:
as §2

For series [25], the system named is Mus musculus. Nature of the series: Mean biodistribution and elimination data in liver was reported 4 hr after administering compound intravenously in tumor-bearing female BALB-C mice. The class given is ADME, organism-based. The following applies: in vivo, iv. Put shortly: as §2
Series [26] relates to Mus musculus. As to the kind of experiment: Mean biodistribution and elimination data in lung was reported 1 hr after administering compound intravenously in tumor-bearing female BALB-C mice. Type of series: ADME, organism-based. The following applies: in vivo, iv. An outline of the steps:
as §2

The test system of series [27] is Mus musculus. Nature of the series: Mean biodistribution and elimination data in lung was reported 24 hr after administering compound intravenously in tumor-bearing female BALB-C mice. The class given is ADME, organism-based. The following applies: in vivo, iv. Put shortly: as §2
Series [28] relates to Mus musculus. Nature of the series: Mean biodistribution and elimination data in lung was reported 4 hr after administering compound intravenously in tumor-bearing female BALB-C mice. Type of series: ADME, organism-based. The following applies: in vivo, iv. Put shortly:
as §2

In series [29] the test system is Mus musculus. Nature of the series: Mean biodistribution and elimination data in tumoe was reported 24 h after administering compound intravenously in tumor-bearing female BALB-C mice. Type of series: ADME, organism-based. The following applies: in vivo, iv. An outline of the steps:
as §2

The subject of series [30] is Mus musculus. As to the kind of experiment: Mean biodistribution and elimination data in tumor was reported 1 hr after administering compound intravenously in tumor-bearing female BALB-C mice. The class given is ADME, organism-based. The following applies: in vivo, iv. Put shortly: as §2
Series [31] deals with Mus musculus. As to the kind of experiment: Mean biodistribution and elimination data in tumor was reported 4 hr after administering compound intravenously in tumor-bearing female BALB-C mice. Type of series: ADME, organism-based. The following applies: in vivo, iv. An outline of the steps: as §2
Series [32] concerns HOP-18. As to the kind of experiment: In vitro inhibition lung HOP-18 cell line. Type of series: functional, Homo sapiens. Put shortly:
as §1

Series [33] deals with HOP-18. As to the kind of experiment: In vitro inhibition lung HOP-18 cell line growth. The class given is functional, Homo sapiens. Put shortly:
as §1

Turning to `C#CCOCn1cnc2c(Cl)ncnc21`, the Cell growth in the series on DMS-114 is 21%; in the series on K562 [1], 34.8%; in the series with MOLT-4 it was 40.7%; with SR, 38.4%; in the series on LOX IMVI, 33.5%. Also, the Inhibition is reported as 79% in the series with DMS-114; 65.2% in the series on K562 [2]; 59.3% in the series with MOLT-4; 61.6% with SR; 66.5% in the series with LOX IMVI.
As to `C#CCOCn1cnc2c(Sc3c([N+](=O)[O-])ncn3C)ncnc21`, the Cell growth in the series with CCRF-CEM [3] was 50%; in the series with LXFL 529 [5], 37%; with NCI-H522 [7], 32%; with SNB-75 [9] it was -14%; with UO-31 [10] it was 48%. Further, the Inhibition was 50% in the series on CCRF-CEM [4], 63% in the series with LXFL 529 [6], 68% in the series with NCI-H522 [8] and 52% in the series with UO-31 [11].
Turning to `C#CCOCn1cnc2c(S)ncnc21`, in the series with SNB-75 [9], the Cell growth came to 0%. In the series with SNB-75 [12], this molecule came in with an Inhibition of 100%.
For `Nc1ncnc2c1ncn2COC/C=C/I`, the ID/thyroid with Mus musculus [13] was determined as 1.29%; in the series on Mus musculus [14], 3.49%; with Mus musculus [15], 3.61%. This molecule showed an ID/animal in the series on Mus musculus [16] of 94.36%. For the same molecule, the ID/g with Mus musculus [17] is on record as 3.15%; in the series on Mus musculus [18] it was 0.34%; with Mus musculus [19], 1.33%; with Mus musculus [20], 3.68%; in the series on Mus musculus [21] it was 0.2%; in the series on Mus musculus [22], 1%. Further, the ID/g in the series on Mus musculus [23] is 3.4%; in the series on Mus musculus [24], 0.33%; in the series with Mus musculus [25], 1.34%; in the series with Mus musculus [26], 3.41%; in the series with Mus musculus [27] it was 0.35%; in the series on Mus musculus [28], 1.3%. Further, the ID/g is reported as 0.06% in the series on Mus musculus [29], 1.5% with Mus musculus [30] and 0.6% in the series on Mus musculus [31]. In addition, the Cell growth in the series with CCRF-CEM [3] is on record as 47.4%; in the series with HOP-18 [32] it was 21.2%; with SNB-75 [9] it was 25.2%. Also, the Inhibition in the series on CCRF-CEM [4] amounted to 52.6%; in the series with SNB-75 [12] it was 74.8%; in the series with HOP-18 [33] it was 78.8%.

A word on the Inhibition: it is the relative decrease from the control value, in per cent.
